Rows were chosen to be rich in hits. Some 2.5% of all compounds tested hit in one or more screens of this group.
PRMT1 inh: PRMT1 (human) inhibition, primary screen | Q99873 | recombinant PRMT1, activity-based probe fluorescence polarization | inhibition, % at 2.79 µM | 370,000 tested, 1.3% active | AID 652257;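 active means inhibition above about 21% made by adding two undisclosed values, limit read from the data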
PAD4 inh: blocks human protein arginine deiminase 4; Q9UM07; recombinant PAD4, RCA probe fluorescence polarization; inhibition, % at 6.36 µM; 330,000 tested, 0.41% active;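 active means percent inhibition above a cutoff equal to the mean of all tested compounds plus 3 SD, cut at about 15% in these data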
TDP2 inh: TDP2 (human) inhibition, absorbance primary screen; O95551; recombinant TDP2, T5PNP hydrolysis, p-nitrophenol absorbance 415 nm; inhibition, % at 12.8 µM; 370,000 tested, 0.34% active; AID 720702;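 active means inhibition above the mean of all tested compounds plus 3 SD, set per campaign, cut at about 25% in these data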
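Assay system: Recombinant human TDP2 | Quantity: 120 nM TDP2 per well | Incubation: 2 h at 37 °C | Signal: Epi absorbance | Evaluation: Percent inhibition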
CTSL1 counter: cathepsin L1 inhibition, PFM18AAP counter-screen | recombinant F. hepatica cathepsin L1, Z-Leu-Arg-MCA fluorescence | AID 1906 | inhibition, % at 5.96 µM | 300,000 tested, 0.49% active;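 active means inhibition above the mean of all tested compounds plus 3 SD, set per screening campaign, cut at about 17% in these data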
GSTO1 inh: counter-screen for RBBP9 inhibitors: inhibitors of human GSTO1; P78417; recombinant GSTO1, activity-based probe fluorescence polarization; inhibition, % at 5.96 µM; 300,000 tested, 1.1% active; AID 1974;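 active means inhibition above the campaign mean inhibition plus 3 SD, cut at about 35% in these data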
Target sequence (P78417 whole entry, looked up): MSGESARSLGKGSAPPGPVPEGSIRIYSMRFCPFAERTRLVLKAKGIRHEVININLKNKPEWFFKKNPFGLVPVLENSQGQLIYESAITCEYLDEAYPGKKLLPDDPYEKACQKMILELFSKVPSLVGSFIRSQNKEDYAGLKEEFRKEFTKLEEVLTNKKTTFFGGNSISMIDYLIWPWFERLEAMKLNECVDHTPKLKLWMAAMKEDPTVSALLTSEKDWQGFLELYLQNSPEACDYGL
Large screens that a line does not name were inactive.

CC1(CCl)CN1S(=O)(=O)c1ccccc1 (centres undefined)	CTSL1 counter 28
COC(=O)C1=C(c2ccc(F)cc2F)C[C@@H]2CC[C@H]1N2C	none (no result: CTSL1 counter, GSTO1 inh)
COC(=O)C1=C(C(=O)OC)SC2(S1)C(C(=O)OC)=C(C(=O)OC)Sc1c2ssc1=O	PRMT1 inh 105 (no result: PAD4 inh, CTSL1 counter, GSTO1 inh)
CC1=C(C(=O)O)N2C(=O)[C@@H](NC(=O)CCCC(=O)O)[C@H]2SC1	PRMT1 inh 23
COc1ccc(Oc2cc(NC(=O)c3nn(C)cc3[N+](=O)[O-])cc([N+](=O)[O-])c2)cc1	CTSL1 counter 20
CC1CCN(C(CC(=O)c2ccccc2)C(=O)c2ccccc2)CC1 (centres undefined)	PRMT1 inh 72 (no result: PAD4 inh, CTSL1 counter, GSTO1 inh)
Cc1ccc(N2C(=O)/C(=C/c3ccc(CN(CCC#N)S(C)(=O)=O)o3)C(=O)NC2=S)cc1C	none (no result: PRMT1 inh, TDP2 inh)
C/C(CC(c1ccccc1)c1c(O)c2ccccc2oc1=O)=N\Nc1ccc([N+](=O)[O-])cc1[N+](=O)[O-] (centres undefined)	GSTO1 inh 37
CCn1c(O)c(C=Nc2cc(Cl)ccc2Cl)c(=O)n(CC)c1=O	PRMT1 inh 22
CC1(C)C[C@H]2C=C(C=O)[C@]3(C=O)C[C@]3(C)[C@H]2C1	CTSL1 counter 17
CCOC(=O)C1(c2ccccc2)CCN(CCC(=O)Nc2cccc(Br)c2)CC1	none (no result: PAD4 inh, CTSL1 counter, GSTO1 inh)
CN1C2CCC1CC(OC(c1ccccc1)c1ccc(Cl)cc1)C2 (centres undefined)	none (no result: PAD4 inh, CTSL1 counter, GSTO1 inh)
CC(C)c1ccccc1OCC(=O)N1CCCN(C)CC1	CTSL1 counter 18
CN1C(=O)C(Cc2ccc3c(c2)OCO3)C(=O)N(C)C1=O	GSTO1 inh 41 (no result: PRMT1 inh, TDP2 inh)
O=C(c1ccccc1)C(CN1CCCC1)c1ccccc1 (centres undefined)	none
CCCCCn1c(NC(=O)c2ccco2)c(C(=O)OCC)c2nc3ccccc3nc21	GSTO1 inh 74 (no result: PRMT1 inh, TDP2 inh)
COC(=O)[C@@H]1N=C(c2ccc(OC)cc2)O[C@]12C(=O)N(Cc1ccccc1)c1ccccc12	none (no result: PAD4 inh, CTSL1 counter, GSTO1 inh)
O=C1NC(=O)C2(CCN(S(=O)(=O)c3ccccc3)CC2)C(=O)N1	none (no result: PAD4 inh, CTSL1 counter, GSTO1 inh)
COc1ccc(Cc2nccc3cc(OC)c(OC)cc23)cc1OC	none
COC(=O)C1C(c2ccc(C)cc2)CC2CCC1N2C (centres undefined)	none (no result: PAD4 inh, CTSL1 counter, GSTO1 inh)
O=C(NC(C(Cl)Cl)N1CCOCC1)c1ccccc1 (centres undefined)	CTSL1 counter 68
COc1ccc(Cn2c(N)c(C(=O)NCc3ccco3)c3nc4ccccc4nc32)cc1OC	GSTO1 inh 53
CC1=NN=C(c2ccc(N)cc2)c2cc3c(cc2C1)OCO3	CTSL1 counter 39
CC(C)C[C@H]1COc2cc(N3CCN(C)CC3)ccc2S(=O)(=O)N1	none (no result: PAD4 inh, CTSL1 counter, GSTO1 inh)
CN1C(=O)C(Cc2ccccc2)C(=O)N(C)C1=O	none (no result: PAD4 inh, CTSL1 counter, GSTO1 inh)
COc1cc2c(cc1OC)C13CCN4CC5=CCOC6CC(=O)N2C1C6C5C3C4 (centres undefined) (tested in a mixture with another compound)	none (no result: PAD4 inh, CTSL1 counter, GSTO1 inh)
O=C1NC(=O)C(Nc2ccc(Cl)c(Cl)c2)C(=O)N1	none (no result: PAD4 inh, CTSL1 counter, GSTO1 inh)
Cc1ccsc1/C=C1\C(=O)NC(=S)N(C)C1=O	none
COc1ccc(NC(=O)c2cn(CCC#N)nc2-c2cccc([N+](=O)[O-])c2)cc1	none
Cc1cccc(N2C(=O)/C(=C/c3ccc(CN(CCC#N)S(C)(=O)=O)o3)C(=O)NC2=S)c1	PRMT1 inh 41
O=C(NC1CCCCC1)N1Cc2ccccc2-n2nncc2C1	none (no result: PAD4 inh, CTSL1 counter, GSTO1 inh)
COCCCNC(=O)c1c(N)n(Cc2ccco2)c2nc3ccccc3nc12	none
COc1ccc(CC2=NCCc3cc(OC)c(OC)cc32)cc1OC	TDP2 inh 31 (no result: PAD4 inh, CTSL1 counter, GSTO1 inh)
CC1CC2CC(=O)CCC2(C)C2CCC3(C)C(O)CCC3C12 (centres undefined)	none (no result: PAD4 inh, CTSL1 counter, GSTO1 inh)
O=C(O)CC1OCC=C2CN3CCC45c6ccccc6NC4C1C2CC35 (centres undefined)	CTSL1 counter 18
CC[C@H](C)/C=C(C)/C=C/C1=CC2=C(Cl)C(=O)[C@@](C)(OC(C)=O)C(=O)C2=CO1	GSTO1 inh 36 (no result: PRMT1 inh, TDP2 inh)
COc1ccc(/C=C2\C(=O)NC(=S)N(C)C2=O)cc1C	PRMT1 inh 45
COC(=O)C1=C[C@H]([C@@H](C)[C@H](OC)c2ccccc2Br)[C@@H]2[C@H]1c1ccccc1N2C	none (no result: PAD4 inh, CTSL1 counter, GSTO1 inh)
COc1ccc(Cl)cc1N=Cc1c(O)n(C)c(=O)n(C)c1=O	none
Cc1ccc(CN2Cc3ccc(Br)cc3-n3nncc3C2)cc1	none (no result: PAD4 inh, CTSL1 counter, GSTO1 inh)
